Assay [1] has as its target T1, DNA polymerase alpha catalytic subunit (Homo sapiens, UniProt P09884).
T1 sequence (P09884 whole entry): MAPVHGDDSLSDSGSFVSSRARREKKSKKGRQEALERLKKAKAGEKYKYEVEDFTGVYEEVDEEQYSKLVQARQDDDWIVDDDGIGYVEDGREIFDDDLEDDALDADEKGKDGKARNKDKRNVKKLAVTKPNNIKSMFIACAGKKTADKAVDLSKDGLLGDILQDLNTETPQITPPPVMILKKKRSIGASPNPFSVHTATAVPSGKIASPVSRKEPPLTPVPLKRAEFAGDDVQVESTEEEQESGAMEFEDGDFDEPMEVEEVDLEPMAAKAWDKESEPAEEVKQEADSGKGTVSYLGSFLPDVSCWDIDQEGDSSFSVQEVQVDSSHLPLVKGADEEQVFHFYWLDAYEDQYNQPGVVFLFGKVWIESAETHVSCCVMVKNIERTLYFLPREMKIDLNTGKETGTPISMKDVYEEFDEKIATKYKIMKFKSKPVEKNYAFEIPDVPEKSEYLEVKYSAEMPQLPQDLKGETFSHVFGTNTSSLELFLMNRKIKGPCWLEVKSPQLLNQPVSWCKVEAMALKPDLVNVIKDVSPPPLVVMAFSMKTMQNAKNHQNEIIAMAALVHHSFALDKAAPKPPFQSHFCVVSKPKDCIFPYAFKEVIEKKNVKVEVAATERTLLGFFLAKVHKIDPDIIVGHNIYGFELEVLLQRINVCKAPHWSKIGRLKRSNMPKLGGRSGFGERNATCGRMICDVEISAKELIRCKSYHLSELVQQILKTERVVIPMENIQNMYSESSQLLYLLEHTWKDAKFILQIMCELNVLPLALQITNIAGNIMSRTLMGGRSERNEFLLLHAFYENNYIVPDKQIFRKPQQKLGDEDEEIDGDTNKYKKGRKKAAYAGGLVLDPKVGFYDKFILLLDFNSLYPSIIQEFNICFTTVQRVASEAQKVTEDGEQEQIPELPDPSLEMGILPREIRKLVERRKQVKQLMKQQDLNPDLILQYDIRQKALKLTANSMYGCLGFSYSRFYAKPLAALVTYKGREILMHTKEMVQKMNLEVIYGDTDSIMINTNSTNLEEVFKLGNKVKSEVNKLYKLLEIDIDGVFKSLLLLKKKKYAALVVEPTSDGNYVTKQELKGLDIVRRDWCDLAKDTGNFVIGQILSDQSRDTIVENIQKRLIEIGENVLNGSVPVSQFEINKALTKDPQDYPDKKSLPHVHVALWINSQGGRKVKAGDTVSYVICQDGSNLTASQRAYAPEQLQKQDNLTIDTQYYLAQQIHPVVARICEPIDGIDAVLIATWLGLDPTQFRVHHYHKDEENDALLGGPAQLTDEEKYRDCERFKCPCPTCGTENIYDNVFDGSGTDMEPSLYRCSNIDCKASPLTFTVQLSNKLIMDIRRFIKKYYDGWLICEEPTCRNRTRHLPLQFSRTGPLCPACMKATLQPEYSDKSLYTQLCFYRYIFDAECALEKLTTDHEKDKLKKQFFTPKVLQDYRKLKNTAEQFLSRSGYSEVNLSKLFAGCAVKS
Briefly: Compound was evaluated for the inhibition of cellular DNA polymerase (alpha).

The target of assay [2] is DNA polymerase beta (Homo sapiens, UniProt P06746). The experiment in a line: Compound was evaluated for the inhibition of cellular DNA polymerase (beta). A digest of the protocol: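 HeLa-derived pol β (0.25 unit), 15 min at 37 °C, in 50 mM Tris-HCl pH 8.7, 100 mM KCl, 10 mM MgCl2, 1 mM DTT, 0.4 mg/mL BSA. TTP analogues were tested on poly(dA)·oligo(dT)15 with [3H]TTP. dCTP analogues used activated DNA, [3H]dCTP and the other three dNTPs. Read-out was [3H] incorporation.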

For assay [3], the target named is T2, DNA polymerase subunit gamma-1 (Homo sapiens, UniProt P54098).
T2 sequence (P54098 whole entry): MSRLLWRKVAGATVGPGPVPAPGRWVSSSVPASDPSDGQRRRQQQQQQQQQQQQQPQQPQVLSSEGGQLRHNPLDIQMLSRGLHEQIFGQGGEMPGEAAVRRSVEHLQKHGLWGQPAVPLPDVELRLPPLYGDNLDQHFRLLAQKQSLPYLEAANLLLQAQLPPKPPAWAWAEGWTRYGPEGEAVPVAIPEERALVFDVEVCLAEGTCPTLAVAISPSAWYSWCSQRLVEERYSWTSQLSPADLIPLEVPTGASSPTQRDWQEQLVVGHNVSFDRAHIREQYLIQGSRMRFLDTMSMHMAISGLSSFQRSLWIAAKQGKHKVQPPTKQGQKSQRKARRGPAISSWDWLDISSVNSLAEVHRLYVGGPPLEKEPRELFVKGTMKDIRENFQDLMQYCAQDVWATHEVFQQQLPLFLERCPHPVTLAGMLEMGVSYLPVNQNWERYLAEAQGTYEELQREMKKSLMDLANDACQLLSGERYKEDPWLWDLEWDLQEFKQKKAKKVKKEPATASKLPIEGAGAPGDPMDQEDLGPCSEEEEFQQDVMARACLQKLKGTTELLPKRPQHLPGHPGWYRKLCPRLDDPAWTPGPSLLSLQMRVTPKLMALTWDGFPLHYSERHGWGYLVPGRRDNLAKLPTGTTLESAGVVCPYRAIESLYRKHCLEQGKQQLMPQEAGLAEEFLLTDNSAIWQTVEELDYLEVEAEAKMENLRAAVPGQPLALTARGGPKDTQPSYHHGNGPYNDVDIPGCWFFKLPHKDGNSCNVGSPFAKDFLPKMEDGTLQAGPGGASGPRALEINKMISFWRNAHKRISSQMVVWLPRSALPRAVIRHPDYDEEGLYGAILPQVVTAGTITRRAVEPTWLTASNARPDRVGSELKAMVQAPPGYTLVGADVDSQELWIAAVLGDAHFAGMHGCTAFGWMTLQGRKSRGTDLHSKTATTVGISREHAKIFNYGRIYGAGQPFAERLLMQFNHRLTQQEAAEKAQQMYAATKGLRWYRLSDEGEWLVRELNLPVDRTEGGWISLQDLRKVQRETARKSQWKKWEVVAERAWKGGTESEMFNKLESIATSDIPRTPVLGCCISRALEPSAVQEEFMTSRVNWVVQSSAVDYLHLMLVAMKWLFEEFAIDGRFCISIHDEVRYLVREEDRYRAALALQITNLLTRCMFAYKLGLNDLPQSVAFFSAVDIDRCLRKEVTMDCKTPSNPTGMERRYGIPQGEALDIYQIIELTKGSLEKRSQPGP
The experiment in a line: Compound was evaluated for the inhibition of cellular DNA polymerase (gamma).

A short description of assay [4]: Compound was evaluated for the inhibition of cellular DNA polymerase (delta). The gist of the method:
(§1)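 Calf thymus pols δ and ε (0.05 unit), 30 min at 37 °C, in 50 mM Bis-Tris pH 6.5, 6 mM MgCl2, 1 mM DTT, 250 μg/mL BSA. Templates were 3.5 μM poly(dA)·oligo(dT)15 with 10 μM [3H]TTP, or activated DNA with [3H]dCTP for dCTP analogues. δ assays also received recombinant PCNA at 10 μg/mL.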

Assay [5] deals with Nucleic Acid. The experiment in a line: Compound was evaluated for the inhibition of cellular DNA polymerase (epsilon). Type of assay: nucleic-acid assay. The settings on record: Bos taurus. The gist of the method: as §1
Assay [6] relates to Hepatitis B virus. The experiment in a line: Compound was evaluated for 50% inhibition of HBV polymerases (Hepatitis B virus). Type of assay: functional, organism-based. The gist of the method:
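Endogenous polymerase in virions pelleted from HBV- or DHBV-positive sera, resuspended in PBS and lysed with 2-mercaptoethanol/Nonidet P-40. Run 60 min at 37 °C in 50 mM Tris-HCl pH 8.1, 60 mM KCl, 40 mM MgCl2. Substrates were 100 μM each of the three unlabeled dNTPs plus 0.4 μM [3H]TTP or [3H]dCTP, chosen by analogue type.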

The target in assay [7] is Human immunodeficiency virus type 1 reverse transcriptase (Human immunodeficiency virus 1, UniProt Q72547). Briefly: Compound was evaluated for 50% inhibition of HIV-RT (HIV reverse transcriptase).

For orientation: IC50 means the concentration needed to halve the response being measured. The low end stands for greater potency in that assay, the high end for weaker potency in that assay. In the case of `Cc1cn([C@@H]2C[C@@H](F)[C@H](COP(=O)(O)OP(=O)(O)OP(=O)(O)O)O2)c(=O)nc1N` (stereo in doubt), the IC50 in assay [1] was over 200 µM; in assay [2], 1 µM; in assay [3] it was 0.5 µM; in assay [4] it was 100 µM; in assay [5], over 100 µM; in assay [6], 0.03 µM. This compound returned an IC50 in assay [7] of 0.6 µM.

Turning to `Nc1ccn([C@@H]2C[C@@H](F)[C@H](COP(=O)(O)OP(=O)(O)OP(=O)(O)O)O2)c(=O)n1` (stereo in doubt; 18), the half-inhibitory concentration (IC50) in assay [2] is over 100 µM; in assay [3] it was over 50 µM; in assay [4], over 200 µM; in assay [5], over 100 µM; in assay [6], 7 µM; in assay [7] it was over 100 µM.

`O=c1ccn([C@@H]2C[C@@H](F)[C@H](COP(=O)(O)OP(=O)(O)OP(=O)(O)O)O2)c(=O)[nH]1` (stereo in doubt; 17): the IC50 in assay [2] was over 100 µM; in assay [3] it was over 100 µM; in assay [4], over 200 µM; in assay [6] it was 35 µM; in assay [7] it was over 200 µM.

Regarding `Nc1ccn([C@@H]2C[C@@H](F)[C@H](COP(=O)(O)OP(=O)(O)OP(=O)(O)O)O2)c(=O)n1` (stereo in doubt), the IC50 in assay [2] is 1 µM; in assay [3] it was 2 µM; in assay [4] it was over 100 µM; in assay [6], 0.5 µM; in assay [7] it was 0.5 µM.

In the case of `O=c1ccn([C@@H]2C[C@@H](F)[C@H](COP(=O)(O)OP(=O)(O)OP(=O)(O)O)O2)c(=O)[nH]1` (stereo in doubt), the IC50 in assay [2] was 3 µM; in assay [3], 3.5 µM; in assay [4] it was over 100 µM; in assay [5], over 100 µM; in assay [6] (Hepatitis B virus) it was 25 µM; in assay [7] it was 0.07 µM.

For the compound `Cc1cn([C@@H]2C[C@@H](F)[C@H](COP(=O)(O)OP(=O)(O)OP(=O)(O)O)O2)c(=O)[nH]c1=O` (stereo in doubt; 16), the IC50 is over 200 µM in assay [2]; over 100 µM in assay [3]; over 200 µM in assay [4]; over 100 µM in assay [5]; 0.25 µM in assay [6] (Hepatitis B virus); 100 µM in assay [7].

`Cc1cn([C@@H]2C[C@@H](F)[C@H](COP(=O)(O)OP(=O)(O)OP(=O)(O)O)O2)c(=O)[nH]c1=O` (stereo in doubt): the IC50 in assay [2] stood at 2.2 µM; in assay [3] it was 1.5 µM; in assay [6], 0.15 µM; in assay [7], 0.05 µM.

For the compound `Cc1cn([C@@H]2C[C@@H](F)[C@H](COP(=O)(O)OP(=O)(O)OP(=O)(O)O)O2)c(=O)nc1N` (stereo in doubt; 19), the IC50 in assay [1] is over 200 µM; in assay [2], over 200 µM; in assay [3], over 50 µM; in assay [4] it was over 200 µM; in assay [6], 1.9 µM; in assay [7], over 100 µM.

The record behind these values is ChEMBL document CHEMBL1131623, “Newly synthesized L-enantiomers of 3'-fluoro-modified beta-2'-deoxyribonucleoside 5'-triphosphates inhibit hepatitis B DNA polymerases but not the five cellular DNA polymerases alpha, beta, gamma, delta, and epsilon nor HIV-1 reverse transcriptase” (J Med Chem, 1998).
